OXTR agonist = human OXTR agonists, primary screen, fluorescence, CHO-OTR cells, Fluo-8 calcium. activation, % at 3 µM. hit rate 0.32% among 320,000. Fluo-8 calcium fluorescence; normalized: DMSO 0%, oxytocin 100%. Oxytocin receptor (Homo sapiens), P30559. AID 2435, 2010;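 active = activation above the mean of all tested compounds plus 3 SD, cutoff set per screening run, cut at about 20% in these data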;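 also: peak over basal fluorescence ratio from a 100 s FLIPR kinetic read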
CRFR2-BP ag = agonists of CRF-BP/CRF-R2 complex, primary screen, cell-based, HEK293, calcium dye fluorescence, uHTS. CRF-binding protein / CRF receptor 2 complex (human). calcium dye fluorescence (FLIPR); percent of saturating CRF peptide response. activation, % at 13.2 µM. hit rate 0.46% among 350,000;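 active = activation of at least 50%, plus an integration ratio under a set limit after plate pattern correction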
TRPML3 ag = human TRPML3 channel agonists, primary screen, cell-based, HEK293 TRPML3-YFP, Fluo-8 calcium fluorescence, 3 µM; Mucolipin-3 (Homo sapiens), Q8TDD5; 100% = the carbachol control signal; activation, % at 3 µM; hit rate 0.29% among 220,000; AID 1448, 2008;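 active = activation above its plate's cutoff, the mean activation of the plate's test wells plus 3 SD, cut at about 12% in these data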
Target sequence (Q8TDD5 whole entry, looked up): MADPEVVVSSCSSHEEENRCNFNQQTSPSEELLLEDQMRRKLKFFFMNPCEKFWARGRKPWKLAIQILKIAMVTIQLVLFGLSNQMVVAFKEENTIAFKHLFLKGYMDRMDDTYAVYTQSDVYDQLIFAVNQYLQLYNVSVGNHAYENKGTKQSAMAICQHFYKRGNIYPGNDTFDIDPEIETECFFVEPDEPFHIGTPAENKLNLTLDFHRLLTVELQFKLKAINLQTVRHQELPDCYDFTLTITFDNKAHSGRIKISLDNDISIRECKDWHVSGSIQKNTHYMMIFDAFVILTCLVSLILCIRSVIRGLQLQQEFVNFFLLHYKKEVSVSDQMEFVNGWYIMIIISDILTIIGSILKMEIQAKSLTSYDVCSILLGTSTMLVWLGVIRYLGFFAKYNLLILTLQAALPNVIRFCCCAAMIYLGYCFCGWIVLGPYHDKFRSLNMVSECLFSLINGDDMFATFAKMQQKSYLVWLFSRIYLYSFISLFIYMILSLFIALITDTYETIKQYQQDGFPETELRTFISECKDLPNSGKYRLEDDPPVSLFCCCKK
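Material: HEK293 cells stably carrying human TRPML3-YFP; compound dosing: single dose, 3 µM final nominal compound, 0.3% DMSO final; incubation: 1-h 37 °C dye load, 5-s basal, 120-s post-compound reads; technique: Fluo-8 intracellular calcium fluorescence, excitation 470-495 nm, emission 515-575 nm; read-out basis: percent activation from peak-to-basal fluorescence ratio, scaled between DMSO and carbachol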
zfTRPN1 agonist = zebrafish TRPN1 channel agonists, primary screen, cell-based, HEK293, calcium fluorescence; HEK293 zebrafish TRPN1-YFP, Fluo-8 calcium fluorescence; 100% = response to 87 µM carbachol; hit rate 0.18% among 220,000; activation, % at 3 µM; transient receptor potential cation channel N1 (TRPN1/NompC), Danio rerio;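 active = activation above its plate's cutoff, the mean activation of test wells on that plate plus 3 SD, cut at about 19% in these data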
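Material: zebrafish TRPN1-YFP in HEK293 cells. Doses: one dose of 3 µM, 0.3% DMSO. Incubation: dye 1 h 37 °C plus 30 min RT. Measured by: intracellular calcium fluorescence with Fluo-8.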
V1aR counter = agonists of human V1a receptor, primary screen, counter-screen for OXTR agonist project, fluorescence, CHO-V1R cells; Fluo-8 calcium fluorescence, agonist mode; 0% DMSO, 100% 3 nM vasopressin; activation, % at 3 µM; Vasopressin V1a receptor (Homo sapiens), P37288; hit rate 0.25% among 320,000; AID 2797, 2010;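 active = activation above the mean activation of all tested compounds plus 3 SD, per screening run, cut at about 20% in these data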;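 also: signal is peak over basal fluorescence ratio across a 100 second FLIPR read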
OXTR potentiator = human OXTR potentiators, primary screen, fluorescence, CHO-OTR cells, Fluo-8 calcium | Fluo-8 calcium fluorescence, potentiator mode; 0% = oxytocin EC15, 100% = EC100 | activation, % at 3 µM | hit rate 0.061% among 320,000 | Oxytocin receptor (Homo sapiens), P30559;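 active = activation above that plate's cutoff, the mean activation of tested compounds plus 3 SD, cut at about 6.6% in these data, passing the limit was not always enough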
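System: human OTR in CHO cells; Also added: sub-maximal oxytocin, roughly EC15; Timing: compound 6 min at room temperature before oxytocin, 100 s read; Technique: Fluo-8 intracellular calcium fluorescence, ex 470-495, em 515-575 nm; Controls: oxytocin EC15 low and EC100 high; Replication: singlicate.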
TRPN1 ag 2 = zebrafish TRPN1 channel agonists, counter-screen for TRPML3 agonist project, cell-based, HEK293 TRPN1-YFP, Fluo-8 calcium; Fluo-8 calcium fluorescence; scaled: carbachol wells 100%, DMSO wells 0%; shares compounds with TRPML3 ag; AID 1525, 2009; hit rate 10% among 310; activation, % at 3 µM;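 active = mean activation over replicates above a set limit taken from the earlier TRPN1 channel primary screen, cut at about 19% in these data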
TRPML3 confirm = human TRPML3 channel agonists, confirmation, cell-based, HEK293 TRPML3-YFP, Fluo-8 calcium, triplicate. shares compounds with TRPML3 ag. Fluo-8 calcium fluorescence; 100% set by carbachol, 0% by DMSO. activation, % at 3 µM. hit rate 80% among 310. AID 1526, 2009;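 active = activation above a set limit derived from the earlier primary screen, cut at about 12% in these data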
A number is an active result; - = inactive; . = not tested or not shown. Rows were chosen to be rich in hits. Some 0.85% of all compounds tested hit in one or more screens of this group.

SMILES	OXTR agonist	CRFR2-BP ag	TRPML3 ag	zfTRPN1 agonist	V1aR counter	OXTR potentiator	TRPN1 ag 2	TRPML3 confirm
Cc1ccccc1OCC(=O)Nc1cc(S(=O)(=O)N2CCCCC2)ccc1N1CCN(C)CC1	-	-	20.8	-	-	-	-	22.8
Oc1c(Cl)cc(Cl)cc1Sc1cc(Cl)cc(Cl)c1O	-	.	12.9	-	-	-	29.4	13.4
CCN(CC)C(=O)C1=C(C)N(Cc2ccccc2)C(=O)C(CC(=O)NC2CCCC2)C1 (configuration not stated)	.	-	.	.	.	.	.	.
COc1ccc(-c2csc(NC(=O)c3ccccc3NS(=O)(=O)c3ccc(F)c(F)c3)n2)cc1	-	-	13	-	-	-	27	17
Cc1ccc(S(=O)(=O)N2CCCC(C(=O)N(Cc3cccs3)C3CC3)C2)cc1 (configuration not stated)	-	-	-	-	-	-	.	.
COc1ccccc1-c1ccc(/C=C2\C=CC(=O)O2)o1	50	119	14	-	44	-	21	13
O=C(COC(=O)Cc1n[nH]c(=O)c2ccccc12)NNC(=O)c1ccc(Cl)cc1	-	-	.	.	-	-	.	.
CC(C)[C@H](NS(=O)(=O)c1ccccc1)C(=O)OCC(=O)Nc1ccccc1Sc1ccccc1	-	-	41.6	-	-	-	-	65.9
Cc1ccccc1OCC(=O)Nc1ccccc1N1CCOCC1	-	-	47.2	-	-	-	-	56.6
CCC(C)(C)C1CCc2[nH]nc(C(=O)NC(C)C)c2C1 (configuration not stated)	-	-	.	.	-	-	.	.
O=[n+]1c2c(n([O-])c3cc(F)c(N4CCCC4)cc31)CCC2	-	-	-	-	-	-	.	.
CCOC(=O)c1c(C)oc2ccc(O)c(CN(C)C)c12	-	-	-	-	-	-	.	.
CCC1CCCCN1S(=O)(=O)c1ccc(S(=O)(=O)N(Cc2ccccn2)CC2CCCO2)cc1 (configuration not stated)	-	-	28.4	-	-	-	-	95.6
OCC[C@@H]1C[C@H](O)[C@@H](O)[C@]2(CCc3ccccc3O2)O1	-	-	.	.	-	-	.	.
COc1ccc(C(C)(C)C)cc1NC(=O)c1cc(S(=O)(=O)N(C)C)ccc1N1CCCC1	-	-	34	-	-	-	-	33
N#CCCn1nc(-c2ccccc2)cc1Nc1ccccc1NC(=O)C(F)(F)F	-	-	-	-	-	-	.	.
CCNC(=S)N(Cc1cccs1)Cc1cc2cc(OCC)ccc2[nH]c1=O	-	-	17	-	-	-	-	16
CCOc1cc(NC(=S)Nc2ccc(Cl)cc2)c(OCC)cc1NC(C)=O	-	-	-	-	-	-	.	.
O=C(C1Cc2ccccc2CN1S(=O)(=O)c1ccc(F)cc1)N1CCCCCC1 (configuration not stated)	-	-	39.9	-	-	-	-	40.6
COc1ccc(-n2c(O)c(C=NC3CC3)c(=O)[nH]c2=O)cc1	-	-	-	-	-	-	.	.
CCOC(=O)c1c(C)[nH]c(O)c1C=Nc1ccc(C(F)(F)F)cc1	-	-	-	-	-	-	.	.
CCC1CCCCN1S(=O)(=O)c1ccc(S(=O)(=O)N(Cc2cccs2)C2CC2)cc1 (configuration not stated)	-	-	94.7	-	-	-	-	112.2
C=CCN(c1ccccc1)S(=O)(=O)c1cc2c(cc1C)NC(=O)CO2	-	-	.	.	-	-	.	.
